Measurements from ChEMBL document CHEMBL4359899, “Synthesis, evaluation and structural investigations of potent purple acid phosphatase inhibitors as drug leads for osteoporosis” (Eur J Med Chem, 2019).
pIC50: −log10 of the molar value.

Columns and labels:
Sus scrofa = species on record: Sus scrofa; test: Competitive inhibition of pig PAP using varying levels of pNPP as substrate measured at pH 4.9 by UV-vis spectrophotometric analysis
Summary of the method: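 Purified pig PAP, first reduced to the FeIII-FeII form (0.77 mM β-mercaptoethanol, 10 min, 37 °C), at 8.4 nM. p-NPP 1–15 mM in 0.1 M acetate pH 4.9 with 25% DMSO, 25 °C. p-Nitrophenol formation read at 405 nm (Δε 342.9 mol−1 L cm−1). Inhibitor concentration varied; Kic fitted by non-linear regression to a general inhibition equation.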

[1] = Solubility of the compound in 25% DMSO; format: physicochemical
[2] = target: T1, Fe(3+)-Zn(2+) purple acid phosphatase (Phaseolus vulgaris) (UniProt P80366); test: Competitive inhibition of red kidney bean PAP using varying levels of pNPP as substrate measured at pH 6.2 by UV-vis spectrophotometric analysis
T1 sequence (whole entry): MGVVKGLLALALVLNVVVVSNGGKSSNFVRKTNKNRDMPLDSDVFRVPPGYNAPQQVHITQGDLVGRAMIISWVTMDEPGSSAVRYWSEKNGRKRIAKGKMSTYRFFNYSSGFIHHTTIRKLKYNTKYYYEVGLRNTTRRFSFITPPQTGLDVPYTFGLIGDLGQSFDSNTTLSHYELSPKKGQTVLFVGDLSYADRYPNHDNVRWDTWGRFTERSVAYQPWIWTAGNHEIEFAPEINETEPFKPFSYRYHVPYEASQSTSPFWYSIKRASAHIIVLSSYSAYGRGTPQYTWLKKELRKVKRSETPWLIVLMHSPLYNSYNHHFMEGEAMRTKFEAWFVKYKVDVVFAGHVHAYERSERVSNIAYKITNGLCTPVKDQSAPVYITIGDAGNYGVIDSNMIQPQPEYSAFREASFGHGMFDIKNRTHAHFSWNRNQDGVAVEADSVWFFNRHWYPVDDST
Summary of the method: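 Red kidney bean PAP (rkbPAP), purified, at 8.4 nM. p-NPP 1–15 mM in 0.1 M MES pH 6.2 with 25% DMSO, 25 °C. p-Nitrophenol formation followed at 405 nm (Δε 1834.4 mol−1 L cm−1). Inhibitor concentration varied; competitive constant Kic from non-linear regression using a general inhibition equation.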

[3] = Inhibition of human PAP assessed as dephosphorylation of 4-methylumbelliferyl phosphate to 4-methylumbelliferone using 4-methylumbelliferyl phosphate as substrate measured for 15 mins by micro-fluorescence detector method

| SMILES | Kic (Sus scrofa) [µM] | solubility [1] | Kic [2] [µM] | pIC50 [3] |
| --- | --- | --- | --- | --- |
| CCCCCCCCCCCCCCCCOC(c1cccc2ccccc12)P(=O)(O)O (racemic) | 0.6 | Soluble | 0.4 | – |
| CCCCCCCCCCCCCCOC(c1cccc2ccccc12)P(=O)(O)O (racemic) | 1.1 | Soluble | 0.2 | – |
| O=C(c1ccccc1)C(C(=O)c1ccccc1)(c1cccc2ccccc12)P(=O)(O)O | – | – | – | 5.85 |
| CCCCCCCCCCCCCCCCCCCCCCOC(c1cccc2ccccc12)P(=O)(O)O (racemic) | 62 | Soluble | 14 | – |
| CCCCCCCCCCCCOC(c1cccc2ccccc12)P(=O)(O)O (racemic) | 0.7 | Soluble | 4.5 | – |

The next lines start with results.

| Kic (Sus scrofa) [µM] | solubility [1] | Kic [2] [µM] | SMILES | pIC50 [3] |
| --- | --- | --- | --- | --- |
| 0.2 | Soluble | 0.5 | CCCCCCCCCCCCCCCCCCOC(c1cccc2ccccc12)P(=O)(O)O (racemic) | – |
| 4.4 | Soluble | 0.8 | CCCCCCCCCCCCCCCCCCCCOC(c1cccc2ccccc12)P(=O)(O)O (racemic) | – |
